Activity calls are given as the source filed them. The rule behind the calls is not given here. Numbered stars: 1 amine (or outer) side, 2 acyl side, 3 side chain; on linkers, the order of the positions; unused ones are H or OH. Square brackets hold non-standard residues; d marks the D form. Peptide text beside a SMILES is read from it. * marks the point of attachment. X7 = O=C([C@H](Cc1ccc(C(O)P(=O)(O)O)cc1)N[*:1])[*:2]; Phe(4-Cl) = N[C@@H](Cc1ccc(Cl)cc1)C(=O)O; X2 = O=C(O)[C@H]1CCCC[C@@H]1C(=O)*; 3Pal = N[C@@H](Cc1cccnc1)C(=O)O

T1 sequence (P08069 31-736 limits assumed): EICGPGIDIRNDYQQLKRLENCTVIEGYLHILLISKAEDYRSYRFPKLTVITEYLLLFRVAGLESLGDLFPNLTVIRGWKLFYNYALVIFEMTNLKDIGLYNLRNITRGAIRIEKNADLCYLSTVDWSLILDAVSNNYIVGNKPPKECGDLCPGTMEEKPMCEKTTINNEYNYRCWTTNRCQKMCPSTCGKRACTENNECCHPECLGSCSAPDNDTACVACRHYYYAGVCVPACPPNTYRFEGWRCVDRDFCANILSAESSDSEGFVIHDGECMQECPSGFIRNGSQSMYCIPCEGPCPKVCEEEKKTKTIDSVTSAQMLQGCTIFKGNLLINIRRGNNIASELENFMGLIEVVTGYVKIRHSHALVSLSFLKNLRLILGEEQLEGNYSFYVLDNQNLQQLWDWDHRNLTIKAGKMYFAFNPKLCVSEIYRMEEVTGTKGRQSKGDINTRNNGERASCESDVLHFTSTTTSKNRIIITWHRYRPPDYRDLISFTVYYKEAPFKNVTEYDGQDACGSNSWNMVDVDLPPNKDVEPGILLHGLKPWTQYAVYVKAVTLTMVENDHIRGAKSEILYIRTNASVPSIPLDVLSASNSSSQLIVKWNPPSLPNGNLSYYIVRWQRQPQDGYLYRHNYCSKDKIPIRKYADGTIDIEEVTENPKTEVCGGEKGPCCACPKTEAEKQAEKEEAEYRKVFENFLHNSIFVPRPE
T1 sequence (P08069 741-1367 limits assumed): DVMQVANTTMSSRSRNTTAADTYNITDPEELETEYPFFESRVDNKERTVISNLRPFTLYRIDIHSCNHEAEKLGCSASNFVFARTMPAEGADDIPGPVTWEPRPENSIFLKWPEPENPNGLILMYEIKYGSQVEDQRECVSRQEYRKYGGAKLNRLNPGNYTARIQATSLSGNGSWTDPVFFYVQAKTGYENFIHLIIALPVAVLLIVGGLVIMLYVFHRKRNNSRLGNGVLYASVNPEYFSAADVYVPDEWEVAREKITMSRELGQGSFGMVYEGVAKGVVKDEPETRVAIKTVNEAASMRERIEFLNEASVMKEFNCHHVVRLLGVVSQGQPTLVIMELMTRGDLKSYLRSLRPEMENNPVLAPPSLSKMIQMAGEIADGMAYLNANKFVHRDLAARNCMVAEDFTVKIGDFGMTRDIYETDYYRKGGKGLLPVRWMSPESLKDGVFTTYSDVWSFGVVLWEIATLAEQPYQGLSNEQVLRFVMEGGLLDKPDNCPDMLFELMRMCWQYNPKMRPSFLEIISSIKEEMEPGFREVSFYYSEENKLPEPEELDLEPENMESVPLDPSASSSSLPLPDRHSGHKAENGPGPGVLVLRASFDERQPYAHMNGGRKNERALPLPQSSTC

The first data set has as its target T1, Insulin-like growth factor 1 receptor (Homo sapiens, UniProt P08069). In words: Activity at pre-activated human GST-His6-tagged IGF-1R expressed in Sf9 cells up to 1 mM measured every 2 mins for 60 mins by Michaelis-Menten constant based ADP Quest assay. The gist of the method:
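Reactions used the same buffer plus 0.1 mg/mL BSA, pre-activated GST-His6-IGF-1R, peptide substrate titrated up to 1 mM, and ADP Quest reagents. ATP started the reaction. Fluorescence was read every 2 min for 60 min. KM came from a Michaelis-Menten fit, n = 3 independent experiments.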
Consider `CNC(=O)[C@H](Cc1c[nH]c2ccccc12)NC(=O)[C@H](CCC(=O)O)NC(=O)[C@H](Cc1ccccc1)NC(=O)[C@@H](N)Cc1ccc(O)cc1` (HELM PEPTIDE1{Y.F.E.W.[CN[*:1]]}$$$$V2.0), for which the outcome was inactive.

System in another data set: not listed separately
Briefly: Solubility of the compound at >1 mM. It counts as physicochemical.
For the compound `CNC(=O)[C@@H](Cc1c[nH]c2ccccc12)NC(=O)[C@H](CCC(=O)O)NC(=O)[C@H](Cc1ccccc1)NC(=O)[C@H](Cc1ccc(O)cc1)NC(=O)[C@H](CCC(=O)O)NC(C)=O`, the solubility result was “Insoluble”.
Same read-out and setting: the value for `CNC(=O)[C@@H](Cc1c[nH]c2ccccc12)NC(=O)[C@H](CCC(=O)O)NC(=O)[C@H](Cc1ccccc1)NC(=O)[C@H](Cc1ccc(O)cc1)NC(=O)[C@H](Cc1cccnc1)NC(C)=O` was “Insoluble”; that for `CNC(=O)[C@H](Cc1c[nH]c2ccccc12)NC(=O)[C@H](CCC(=O)O)NC(=O)[C@H](Cc1ccccc1)NC(=O)[C@H](Cc1ccc(O)cc1)NC(=O)[C@H](Cc1cccnc1)NC(C)=O` was “Insoluble”.
The same measure, in the same setting: the value for `CNC(=O)[C@H](Cc1ccc(Cl)cc1)NC(=O)[C@H](CCC(=O)O)NC(=O)[C@H](Cc1ccccc1)NC(=O)[C@H](Cc1ccc(O)cc1)NC(=O)[C@H](Cc1cccnc1)NC(C)=O` (Ac-[3Pal]YFE[Phe(4-Cl)]-NHMe) was “Insoluble”.

A further data set addresses T1, Insulin-like growth factor 1 receptor. Briefly: Activity at pre-activated human GST-His6-tagged IGF-1R expressed in Sf9 cells assessed as initial phosphorylation rate at 10 uM measured every 2 mins for 60 mins by Michaelis-Menten constant based ADP Quest assay. The essentials: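 Reaction buffer was the same plus 0.1 mg/mL BSA, with kinase, peptide substrate and detection reagents. Started with ATP; fluorescence read every 2 min for 60 min; 3 independent experiments.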
Take `CNC(=O)[C@H](Cc1c[nH]c2ccccc12)NC(=O)[C@H](CCC(=O)O)NC(=O)[C@H](Cc1ccccc1)NC(=O)[C@H](Cc1ccc(O)cc1)NC(=O)[C@H](Cc1cccnc1)NC(C)=O`: the Activity is 0.4 nM/s.
Same read-out and setting: the value for `CNC(=O)[C@H](Cc1ccccc1)NC(=O)[C@H](CCC(=O)O)NC(=O)[C@H](Cc1ccccc1)NC(=O)[C@H](Cc1ccc(O)cc1)NC(=O)[C@@H]1CCCC[C@H]1C(=O)O` (HELM PEPTIDE1{[O=C(O)[C@@H]1CCCC[C@H]1C(=O)[*:2]].Y.F.E.F.[CN[*:1]]}$$$$V2.0) was 0.17 nM/s; that for `CNC(=O)[C@H](Cc1ccc(Cl)c(Cl)c1)NC(=O)[C@H](CCC(=O)O)NC(=O)[C@H](Cc1ccccc1)NC(=O)[C@H](Cc1ccc(O)cc1)NC(=O)[C@H](CC(=O)O)NC(C)=O` (HELM PEPTIDE1{[ac].D.Y.F.E.[O=C([C@H](Cc1ccc(Cl)c(Cl)c1)N[*:1])[*:2]].[CN[*:1]]}$$$$V2.0) was 2.1 nM/s; that for `CNC(=O)[C@H](Cc1c[nH]c2ccccc12)NC(=O)[C@H](CCC(=O)O)NC(=O)[C@H](Cc1ccccc1)NC(=O)[C@H](Cc1ccc(O)cc1)NC(=O)C1CCC1C(=O)O` (stereo partly drawn) (HELM PEPTIDE1{[O=C(O)C1CCC1C(=O)[*:2]].Y.F.E.W.[CN[*:1]]}$$$$V2.0) was 4.3 nM/s.
Still for that read-out and setting: the value for `CNC(=O)[C@H](Cc1c[nH]c2ccccc12)NC(=O)[C@H](CCC(=O)O)NC(=O)[C@H](Cc1ccccc1)NC(=O)[C@H](Cc1ccc(O)cc1)NC(=O)[C@H](CC(N)=O)NC(C)=O` (HELM PEPTIDE1{[ac].N.Y.F.E.W.[CN[*:1]]}$$$$V2.0) was 2.8 nM/s; that for `CNC(=O)[C@H](Cc1c[nH]c2ccccc12)NC(=O)[C@H](CCC(=O)O)NC(=O)[C@H](Cc1ccccc1)NC(=O)[C@H](Cc1ccc(O)cc1)NC(=O)c1ccccc1[N+](=O)[O-]` (HELM PEPTIDE1{[O=C(c1ccccc1[N+](=O)[O-])[*:2]].Y.F.E.W.[CN[*:1]]}$$$$V2.0) was 3.3 nM/s.
The same measure, in the same setting: the value for `CNC(=O)[C@H](Cc1ccccc1)NC(=O)[C@H](CCC(=O)O)NC(=O)[C@H](Cc1ccccc1)NC(=O)[C@H](Cc1ccc(O)cc1)NC(=O)c1ccccc1[N+](=O)[O-]` (HELM PEPTIDE1{[O=C(c1ccccc1[N+](=O)[O-])[*:2]].Y.F.E.F.[CN[*:1]]}$$$$V2.0) was 4.6 nM/s; that for `CNC(=O)[C@H](Cc1c[nH]c2ccccc12)NC(=O)[C@H](CCC(=O)O)NC(=O)[C@H](Cc1ccccc1)NC(=O)[C@H](Cc1ccc(O)cc1)NC(=O)[C@@H]1CCCC[C@H]1C(=O)O` was 1.1 nM/s; that for `CNC(=O)[C@H](Cc1ccc2ccccc2c1)NC(=O)[C@H](CCC(=O)O)NC(=O)[C@H](Cc1ccccc1)NC(=O)[C@H](Cc1ccc(O)cc1)NC(=O)[C@H](CC(=O)O)NC(C)=O` (HELM PEPTIDE1{[ac].D.Y.F.E.[O=C([C@H](Cc1ccc2ccccc2c1)N[*:1])[*:2]].[CN[*:1]]}$$$$V2.0) was 3.4 nM/s.
For `CNC(=O)[C@H](Cc1ccccc1)NC(=O)[C@H](CCC(=O)O)NC(=O)[C@H](Cc1ccccc1)NC(=O)[C@H](Cc1ccc(O)cc1)NC(=O)[C@@H]1CCCC[C@@H]1C(=O)O` (HELM PEPTIDE1{[O=C(O)[C@H]1CCCC[C@H]1C(=O)[*:2]].Y.F.E.F.[CN[*:1]]}$$$$V2.0), the Activity turned out to be 1.1 nM/s.
The same measure, in the same setting: the value for `CNC(=O)[C@H](Cc1c[nH]c2ccccc12)NC(=O)[C@H](CCC(=O)O)NC(=O)[C@H](Cc1ccccc1)NC(=O)[C@H](Cc1ccc(O)cc1)NC(=O)CCC(=O)O` (HELM PEPTIDE1{[O=C(O)CCC(=O)[*:2]].Y.F.E.W.[CN[*:1]]}$$$$V2.0) was 1.45 nM/s; that for `CNC(=O)[C@H](Cc1c[nH]c2cc(Cl)ccc12)NC(=O)CNC(=O)[C@H](Cc1ccccc1)NC(=O)[C@H](Cc1ccc(O)cc1)NC(=O)[C@H](CC(=O)O)NC(C)=O` (HELM PEPTIDE1{[ac].D.Y.F.G.[O=C([C@H](Cc1c[nH]c2cc(Cl)ccc12)N[*:1])[*:2]].[CN[*:1]]}$$$$V2.0) was 2.1 nM/s.
As to `CNC(=O)[C@H](Cc1ccccc1)NC(=O)[C@H](CCC(=O)O)NC(=O)[C@H](Cc1ccccc1)NC(=O)[C@H](Cc1ccc(O)cc1)NC(=O)CCC(=O)O` (HELM PEPTIDE1{[O=C(O)CCC(=O)[*:2]].Y.F.E.F.[CN[*:1]]}$$$$V2.0), the Activity amounted to 0.25 nM/s.
For the compound `CNC(=O)[C@H](Cc1ccc(Cl)cc1)NC(=O)[C@H](CCC(=O)O)NC(=O)[C@H](Cc1ccccc1)NC(=O)[C@H](Cc1ccc(O)cc1)NC(=O)[C@H]1CCCC[C@@H]1C(=O)O` (X2-YFE[Phe(4-Cl)]-NHMe), the Activity came out at 4 nM/s.
As for `CNC(=O)[C@H](Cc1c[nH]c2ccccc12)NC(=O)CNC(=O)[C@H](Cc1ccccc1)NC(=O)[C@H](Cc1ccc(O)cc1)NC(=O)[C@H](CC(=O)O)NC(C)=O`, the Activity was 1.7 nM/s.
Take `CNC(=O)[C@H](Cc1ccccc1)NC(=O)[C@H](CCC(=O)O)NC(=O)[C@H](Cc1ccccc1)NC(=O)[C@H](Cc1ccc(O)cc1)NC(=O)C1CCC1C(=O)O` (stereo partly drawn) (HELM PEPTIDE1{[O=C(O)C1CCC1C(=O)[*:2]].Y.F.E.F.[CN[*:1]]}$$$$V2.0): the Activity worked out at 1.9 nM/s.
Turning to `CNC(=O)[C@H](Cc1ccc(Cl)cc1)NC(=O)CNC(=O)[C@H](Cc1ccccc1)NC(=O)[C@H](Cc1ccc(O)cc1)NC(=O)[C@H](CC(=O)O)NC(C)=O` (HELM PEPTIDE1{[ac].D.Y.F.G.[O=C([C@H](Cc1ccc(Cl)cc1)N[*:1])[*:2]].[CN[*:1]]}$$$$V2.0), the Activity was 0.47 nM/s.
The same measure, in the same setting: the value for `CNC(=O)[C@H](Cc1c[nH]c2cc(Cl)ccc12)NC(=O)[C@H](CCC(=O)O)NC(=O)[C@H](Cc1ccccc1)NC(=O)[C@H](Cc1ccc(O)cc1)NC(=O)[C@H](CC(=O)O)NC(C)=O` (HELM PEPTIDE1{[ac].D.Y.F.E.[O=C([C@H](Cc1c[nH]c2cc(Cl)ccc12)N[*:1])[*:2]].[CN[*:1]]}$$$$V2.0) was 6.7 nM/s.
Same read-out and setting: the value for `CNC(=O)[C@@H](Cc1c[nH]c2ccccc12)NC(=O)CNC(=O)[C@H](Cc1ccccc1)NC(=O)[C@H](Cc1ccc(O)cc1)NC(=O)[C@H](CC(=O)O)NC(C)=O` was 0.09 nM/s.
With `CNC(=O)[C@H](Cc1c[nH]c2ccccc12)NC(=O)[C@H](CCC(=O)O)NC(=O)[C@H](Cc1ccccc1)NC(=O)[C@H](Cc1ccc(O)cc1)NC(=O)[C@@H]1CCC[C@H]1C(=O)O` (HELM PEPTIDE1{[O=C(O)[C@@H]1CCC[C@H]1C(=O)[*:2]].Y.F.E.W.[CN[*:1]]}$$$$V2.0), the Activity is 5.4 nM/s.
On to `CNC(=O)[C@H](Cc1c[nH]c2ccccc12)NC(=O)[C@H](CCC(=O)O)NC(=O)[C@H](Cc1ccccc1)NC(=O)[C@H](Cc1ccc(O)cc1)NC(=O)[C@H]1CCCC[C@@H]1C(=O)O`, for which the Activity is 10.9 nM/s.
On the same count and under the same terms, the value for `CNC(=O)[C@H](Cc1ccccc1)NC(=O)[C@H](CCC(=O)O)NC(=O)[C@H](Cc1ccccc1)NC(=O)[C@H](Cc1ccc(O)cc1)NC(=O)[C@H](CC(N)=O)NC(C)=O` (HELM PEPTIDE1{[ac].N.Y.F.E.F.[CN[*:1]]}$$$$V2.0) was 0.46 nM/s; that for `CNC(=O)[C@H](Cc1ccc(Cl)cc1)NC(=O)[C@H](CCC(=O)O)NC(=O)[C@H](Cc1ccccc1)NC(=O)[C@H](Cc1ccc(O)cc1)NC(=O)[C@H](CC(=O)O)NC(C)=O` (HELM PEPTIDE1{[ac].D.Y.F.E.[O=C([C@H](Cc1ccc(Cl)cc1)N[*:1])[*:2]].[CN[*:1]]}$$$$V2.0) was 2.6 nM/s.
Same read-out and setting: the value for `CNC(=O)[C@@H](Cc1c[nH]c2ccccc12)NC(=O)[C@H](CCC(=O)O)NC(=O)[C@H](Cc1ccccc1)NC(=O)[C@H](Cc1ccc(O)cc1)NC(=O)[C@H]1CCCC[C@@H]1C(=O)O` was 0.51 nM/s.
On to `CNC(=O)[C@H](Cc1ccc(Cl)cc1)NC(=O)[C@H](CCC(=O)O)NC(=O)[C@H](Cc1ccccc1)NC(=O)[C@H](Cc1ccc(O)cc1)NC(=O)[C@H](CCC(=O)O)NC(C)=O` (HELM PEPTIDE1{[ac].E.Y.F.E.[O=C([C@H](Cc1ccc(Cl)cc1)N[*:1])[*:2]].[CN[*:1]]}$$$$V2.0), for which the Activity is 0.26 nM/s.
Same read-out and setting: the value for `CNC(=O)[C@H](Cc1c[nH]c2ccccc12)NC(=O)[C@H](CCC(=O)O)NC(=O)[C@H](Cc1ccccc1)NC(=O)[C@H](Cc1ccc(O)cc1)NC(C)=O` (HELM PEPTIDE1{[ac].Y.F.E.W.[CN[*:1]]}$$$$V2.0) was 0.17 nM/s; that for `CNC(=O)[C@H](Cc1c[nH]c2ccccc12)NC(=O)[C@H](CCC(=O)O)NC(=O)[C@H](Cc1ccccc1)NC(=O)[C@H](Cc1ccc(O)cc1)NC(=O)[C@H](CCC(=O)O)NC(C)=O` was 2.5 nM/s.

A further data set has the same target. Briefly: Inhibition of pre-activated human GST-His6-tagged IGF-1R expressed in Sf9 cells using Ac-EAEDEPEGDYFEWLE-NHMe as substrate after 25 mins by luminescence assay.
As to `CNC(=O)[C@H](Cc1ccc(Cl)cc1)NC(=O)[C@H](CCC(=O)O)NC(=O)[C@H](Cc1ccccc1)NC(=O)[C@H](Cc1ccc(C(O)P(=O)(O)O)cc1)NC(=O)[C@H](Cc1cccnc1)NC(C)=O` (stereo partly drawn) (Ac-[3Pal][X7]FE[Phe(4-Cl)]-NHMe), the half-inhibitory concentration (IC50) came out at 489 µM.

The values above are taken from ChEMBL document CHEMBL2146397, “The Substrate-Activity-Screening methodology applied to receptor tyrosine kinases: a proof-of-concept study” (Eur J Med Chem, 2012).
